Data as given in the RNAGym collection of RNA variant scans (doi:10.1002/anie.201605470).

B1: Osa-1-4 twister ribozyme (parent)
chain: CCGCCUAACACUGCCAAUGCCGGUCCCAAGCCCGGAUAAAAGUGGAGGGGGCGG

Variants of: B1
Experiment: self-cleavage, relative activity (ratio to wild type); higher = more cleavage; co-transcriptional
In short: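 Relative activity is the fraction cleaved divided by that of the wild-type ribozyme. The library came from a DNA template for a 54-nucleotide Oryza sativa twister ribozyme, doped at the 48 positions downstream of the cleavage site with 97 % wild-type base and 1 % of each other base. After 2 h of in vitro transcription at 37 °C with co-transcriptional self-cleavage, the RNA was reverse-transcribed with a template-switching oligonucleotide, amplified by PCR and deep-sequenced, and reads with or without upstream sequence gave the cleavage status.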

Variant | self-cleavage
CCGCCUAACACUGCCAAUGCCGGUCCCAAGCUCGGAUGAAAGUGGAGGGGGCGG | 0.12
CCGCCUAACACUGCCAAUGCCGGUCCCAAGCCAGGAUGAAAGUGGAGGGGGCGG | 0.11
CCGCCUAACACUGCCAAUGCCGGUCCCAAGCCGGGAUGAAAGUGGAGGGGGCGG | 0.07
CCGCCUAACACUGCCAAUGCCGGUCCCAAGCCUGGAUGAAAGUGGAGGGGGCGG | 0.78
CCGCCUAACACUGCCAAUGCCGGUCCCAAGCCCGGAUGAAAGUGGAGGGGGAGG | 1.02
CCGCCUAACACUGCCAAUGCCGGUCCCAAGCCCGGAUGAAAGUGGAGGGGGGGG | 0.96
CCGCCUAACACUGCCAAUGCCGGUCCCAAGCCCGGAUGAAAGUGGAGGGGGUGG | 0.95
CCGCCUAACACUACCAAUGCCGGUCCCAAGCCCGGAUGAAAGUGGAGGGGGCGG | 0.12
CCGCCUAACACUCCCAAUGCCGGUCCCAAGCCCGGAUGAAAGUGGAGGGGGCGG | 0.03
CCGCCUAACACUUCCAAUGCCGGUCCCAAGCCCGGAUGAAAGUGGAGGGGGCGG | 0.03
CCGCCUAACACUGCCAAUACCGGUCCCAAGCCCGGAUGAAAGUGGAGGGGGCGG | 0.46
CCGCCUAACACUGCCAAUCCCGGUCCCAAGCCCGGAUGAAAGUGGAGGGGGCGG | 0.06
CCGCCUAACACUGCCAAUUCCGGUCCCAAGCCCGGAUGAAAGUGGAGGGGGCGG | 0.14
CCGCCUAACACUGCCAAUGCCAGUCCCAAGCCCGGAUGAAAGUGGAGGGGGCGG | 1.01
CCGCCUAACACUGCCAAUGCCCGUCCCAAGCCCGGAUGAAAGUGGAGGGGGCGG | 0.13
CCGCCUAACACUGCCAAUGCCUGUCCCAAGCCCGGAUGAAAGUGGAGGGGGCGG | 0.85
CCGCCUAACACUGCCAAUGCCGAUCCCAAGCCCGGAUGAAAGUGGAGGGGGCGG | 0.47
CCGCCUAACACUGCCAAUGCCGCUCCCAAGCCCGGAUGAAAGUGGAGGGGGCGG | 0.08
CCGCCUAACACUGCCAAUGCCGUUCCCAAGCCCGGAUGAAAGUGGAGGGGGCGG | 0.1
CCGCCUAACACUGCCAAUGCCGGUCCCAAACCCGGAUGAAAGUGGAGGGGGCGG | 0.05
CCGCCUAACACUGCCAAUGCCGGUCCCAACCCCGGAUGAAAGUGGAGGGGGCGG | 0.04
CCGCCUAACACUGCCAAUGCCGGUCCCAAUCCCGGAUGAAAGUGGAGGGGGCGG | 0.04
CCGCCUAACACUGCCAAUGCCGGUCCCAAGCCCAGAUGAAAGUGGAGGGGGCGG | 0.84
CCGCCUAACACUGCCAAUGCCGGUCCCAAGCCCCGAUGAAAGUGGAGGGGGCGG | 0.59

Variant | self-cleavage
CCGCCUAACACUGCCAAUGCCGGUCCCAAGCCCUGAUGAAAGUGGAGGGGGCGG | 0.74
CCGCCUAACACUGCCAAUGCCGGUCCCAAGCCCGAAUGAAAGUGGAGGGGGCGG | 0.83
CCGCCUAACACUGCCAAUGCCGGUCCCAAGCCCGCAUGAAAGUGGAGGGGGCGG | 0.26
CCGCCUAACACUGCCAAUGCCGGUCCCAAGCCCGUAUGAAAGUGGAGGGGGCGG | 0.86
CCGCCUAACACUGCCAAUGCCGGUCCCAAGCCCGGAUGAAAAUGGAGGGGGCGG | 0.7
CCGCCUAACACUGCCAAUGCCGGUCCCAAGCCCGGAUGAAACUGGAGGGGGCGG | 0.23
CCGCCUAACACUGCCAAUGCCGGUCCCAAGCCCGGAUGAAAUUGGAGGGGGCGG | 0.12
CCGCCUAACACUGCCAAUGCCGGUCCCAAGCCCGGAUGAAAGUAGAGGGGGCGG | 0.93
CCGCCUAACACUGCCAAUGCCGGUCCCAAGCCCGGAUGAAAGUCGAGGGGGCGG | 0.98
CCGCCUAACACUGCCAAUGCCGGUCCCAAGCCCGGAUGAAAGUUGAGGGGGCGG | 0.95
CCGCCUAACACUGCCAAUGCCGGUCCCAAGCCCGGAUGAAAGUGAAGGGGGCGG | 0.26
CCGCCUAACACUGCCAAUGCCGGUCCCAAGCCCGGAUGAAAGUGCAGGGGGCGG | 0.07
CCGCCUAACACUGCCAAUGCCGGUCCCAAGCCCGGAUGAAAGUGUAGGGGGCGG | 0.09
CCGCCUAACACUGCCAAUGCCGGUCCCAAGCCCGGAUGAAAGUGGAAGGGGCGG | 0.19
CCGCCUAACACUGCCAAUGCCGGUCCCAAGCCCGGAUGAAAGUGGACGGGGCGG | 0.08
CCGCCUAACACUGCCAAUGCCGGUCCCAAGCCCGGAUGAAAGUGGAUGGGGCGG | 0.17
CCGCCUAACACUGCCAAUGCCGGUCCCAAGCCCGGAUGAAAGUGGAGAGGGCGG | 0.11
CCGCCUAACACUGCCAAUGCCGGUCCCAAGCCCGGAUGAAAGUGGAGCGGGCGG | 0.1
CCGCCUAACACUGCCAAUGCCGGUCCCAAGCCCGGAUGAAAGUGGAGUGGGCGG | 0.07
CCGCCUAACACUGCCAAUGCCGGUCCCAAGCCCGGAUGAAAGUGGAGGAGGCGG | 0.13
CCGCCUAACACUGCCAAUGCCGGUCCCAAGCCCGGAUGAAAGUGGAGGCGGCGG | 0.08
CCGCCUAACACUGCCAAUGCCGGUCCCAAGCCCGGAUGAAAGUGGAGGUGGCGG | 0.13
CCGCCUAACACUGCCAAUGCCGGUCCCAAGCCCGGAUGAAAGUGGAGGGAGCGG | 0.74
CCGCCUAACACUGCCAAUGCCGGUCCCAAGCCCGGAUGAAAGUGGAGGGCGCGG | 1
